Data reported in paper PMC4486254 (Bioorganic & medicinal chemistry, 2010).

Tested on: HIV-1HXB2
Experiment: Replication assay
Type: cell-based
Settings: at concentrations below 10 µM; MT-4 Luc system
Procedure, shortened: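 MT-4 cells stably transduced with a firefly luciferase cassette by a murine leukemia viral vector, constitutively expressing luciferase. 1 × 10^3 cells per well infected with HIV-1 HXB2 alongside various peptide concentrations. Cells lysed at 6–7 days post-infection; luciferase activity measured as chemiluminescence, in relative luciferase units. A retained signal indicates protection from virus-induced death; a drop indicates cytotoxicity.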

Question: “Ac-QIFEHLAGIIQILRFLRI-R8-NH2 [control peptide isomer of 5]” was tested. Which “anti-HIV activity (in words)” value did it give?
Answer: Its value is “did not show anti-HIV activity”.
